These results are taken from ChEMBL document CHEMBL5365533, “DNA major versus minor groove occupancy of monomeric and dimeric crystal violet derivatives. Toward structural correlations” (Bioorg Med Chem, 2023).

As a reminder, the ΔTm is the shift of the melting midpoint relative to a reference.

Assay [1] deals with Calf thymus DNA. The assay is described as follows: Binding affinity to calf thymus DNA in Tris-HCl buffer at pH 7.0 assessed as minimal change in viscosity at 2 to 26 uM incubated for 30 mins by Ostwald viscometer analysis. The format is nucleic-acid assay. The note with it: Bos taurus, dose 2-26 µM. In a few lines:
(§1)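 Ostwald viscometer at 23.0 ± 1 °C. CT DNA held at 300 μM/bp in 10 mM Tris-HCl pH 7.0 with ligand or ethidium at 0–26 μM, incubated 30 min before timing flow. (η/η0)^1/3 plotted against [ligand]/[DNA]; three replicates, SD shown.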

Assay [2] concerns AT rich DNA. The assay is described as follows: Displacement of Ethidium bromide from AT3 (5'-ATATAT-3') hairpin DNA (unknown origin)/EtBr complex assessed as binding constant by crystal violet staining based analysis. In kind it is nucleic-acid assay.
Assay [3] is described as follows: Displacement of Ethidium bromide from STAT6 (5'-TCCTAG-3') hairpin DNA (unknown origin)/EtBr complex assessed as binding constant by crystal violet staining based analysis.
Assay [4] is described as follows: Displacement of Ethidium bromide from cMyc (5'-CACGTG-3') hairpin DNA (unknown origin)/EtBr complex assessed as binding constant by crystal violet staining based analysis.
Assay [5] deals with Calf thymus DNA. The assay is described as follows: Binding affinity to calf thymus DNA assessed as change in melting temperature by UV thermal denaturation assay. Particulars: Bos taurus. In kind it is nucleic-acid assay. An outline of the steps:
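CT DNA in 10 mM Tris-HCl pH 7.0 at a DNA:ligand ratio of 30:1, in 1 cm quartz cuvettes. Absorbance read every 2 °C from 25 to 95 °C, heating at 1 °C/min. Tm taken from first-derivative plots.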

Assay [6] in a line: Binding affinity to DDD hairpin DNA (unknown origin) assessed as binding constant at 100 uM by ITC analysis. An outline of the steps:
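Isothermal titration calorimetry of DDD hairpin (10 μM in cell) titrated with ligand (100 μM in syringe), 10 mM Tris-HCl pH 7.0, 30 °C; 25 injections of 10 μL. Heats of dilution subtracted; single-site binding model fitted; K averaged from triplicate experiments.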
A general note: Isothermal titration calorimetry measures the heat released or taken up as one component is titrated into another.

Assay [7] deals with Calf thymus DNA. The experiment in a line: Binding affinity to calf thymus DNA assessed as hypochromic shift by UV spectroscopic analysis. In kind it is nucleic-acid assay. Particulars: Bos taurus. In a few lines: (§2)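 UV titration in 10 mM Tris-HCl pH 7.0 with ligand fixed at 5.0 μM and CT DNA:ligand ratios of 0:1, 1:1, 2:1, 5:1, 10:1 and 30:1.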
For assay [8], the system named is Calf thymus DNA. The assay is described as follows: Binding affinity to calf thymus DNA assessed as bathochromic shift by UV spectroscopic analysis. In kind it is nucleic-acid assay. Particulars: Bos taurus. An outline of the steps: as §2
In assay [9] the test system is Calf thymus DNA. The experiment in a line: Binding affinity to calf thymus DNA in Tris-HCl buffer at pH 7.0 assessed as lengthening of DNA from intercalation of drug incubated for 30 mins by Ostwald viscometer analysis. In kind it is nucleic-acid assay. Particulars: Bos taurus. In a few lines:
as §1

Assay [10] relates to Calf thymus DNA. The assay is described as follows: Binding affinity to calf thymus DNA in Tris-HCl buffer at pH 7.0 assessed as rigidification of DNA from intercalation of drug incubated for 30 mins by Ostwald viscometer analysis. The format is nucleic-acid assay. Particulars: Bos taurus. An outline of the steps:
as §1

Assay [11] deals with DNA. The experiment in a line: Displacement of Ethidium bromide from A5T5 (5'-GGGAAAAATTTTTCCCCC-3') DNA (unknown origin)/EtBr complex assessed as decrease in initial absorbance of DNA by crystal violet staining based analysis. In kind it is nucleic-acid assay.
The test system of assay [12] is DNA. The assay is described as follows: Displacement of Ethidium bromide from (AT)5 (5'-GGGATATA-TATATCCC-3') DNA (unknown origin)/EtBr complex assessed as decrease in initial absorbance of DNA by crystal violet staining based analysis. In kind it is nucleic-acid assay.
A short description of assay [13]: Displacement of Ethidium bromide from G5C5 (5'-AAAGGGGG-CCCCCTTT-3') DNA (unknown origin)/EtBr complex assessed as decrease in initial absorbance of DNA by crystal violet staining based analysis.
Assay [14] is described as follows: Displacement of Ethidium bromide from NFAT1 (5-GAAAAA-3') hairpin DNA (unknown origin)/EtBr complex assessed as binding constant by crystal violet staining based analysis.
A short description of assay [15]: Binding affinity to DDD hairpin DNA (unknown origin) in Tris-HCl buffer at pH 5.0 assessed as negative induced CD bands formation at 310nm at 1 mM incubated for 5 mins by CD spectra analysis. In a few lines:
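Ligand (1 mM stock) added in small aliquots to DDD hairpin (8.8 μM) in 10 mM Tris-HCl pH 5.0; mixed by inversion and incubated 5 min at 20 °C. CD recorded 215–350 nm in 0.5 nm steps as the average of three scans.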

In assay [16] the test system is Calf thymus DNA. The experiment in a line: Binding affinity to calf thymus DNA in Tris-HCl buffer at pH 7.0 assessed as differential groove occupancy at 100 uM by ITC analysis. In kind it is nucleic-acid assay. The note with it: Bos taurus. An outline of the steps: (§3)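 ITC of CT DNA (100 μM/bp in cell) titrated with ligand (100 μM in syringe), 10 mM Tris-HCl pH 7.0; 25 injections of 10 μL at 30 °C, or for one ligand 50 injections of 5 μL at 27 °C. Buffer-into-DNA heats subtracted; single-site model gives K, N, ΔH and ΔS.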

The subject of assay [17] is Calf thymus DNA. The experiment in a line: Binding affinity to calf thymus DNA in Tris-HCl buffer at pH 7.0 assessed as change in enthalpy at 100 uM by isothermal titration […] analysis. In kind it is nucleic-acid assay. Particulars: Bos taurus. An outline of the steps:
as §3

Assay [18] concerns Calf thymus DNA. The experiment in a line: Binding affinity to calf thymus DNA in Tris-HCl buffer at pH 7.0 assessed as change in entropy at 100 uM by isothermal titration […] analysis. The note with it: Bos taurus. In kind it is nucleic-acid assay. An outline of the steps: as §3
Assay [19] deals with Calf thymus DNA. The assay is described as follows: Ratio of Kapp for displacement of ethidium bromide from calf thymus DNA/EtBr complex to Kapp for displacement of ethidium bromide from calf thymus DNA/EtBr in presence of methyl green. The note with it: Bos taurus. The format is nucleic-acid assay. In a few lines: (§4)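 Fluorescence titration of CT DNA (1.0 μM/bp) plus ethidium (0.5 μM), with or without netropsin or methyl green (0.5 μM each), against increasing ligand in 10 mM Tris-HCl pH 7.0. Excitation 520 nm, emission 590 nm, read after 3 min equilibration. C50 is the concentration giving 50% fluorescence loss; Kapp = 9.5×10^6 M⁻¹ × C_ethidium/C50.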

Assay [20] has as its system Calf thymus DNA. The experiment in a line: Ratio of Kapp for displacement of ethidium bromide from calf thymus DNA/EtBr complex to Kapp for displacement of ethidium bromide from calf thymus DNA/EtBr in presence of netropsin. Particulars: Bos taurus. The format is nucleic-acid assay. In a few lines:
as §4

Assay [21] is described as follows: Binding affinity to DDD (5-CGAATT-3') hairpin DNA (unknown origin) assessed as binding constant by isothermal titration calorimetry.
Assay [22] deals with Calf thymus DNA. The experiment in a line: Binding affinity to calf thymus DNA in Tris-HCl buffer at pH 7.0 assessed as decrease in viscosity incubated for 30 mins by Ostwald viscometer analysis. Particulars: Bos taurus. The format is nucleic-acid assay. In a few lines:
as §1

Assay [23] concerns AT rich DNA. The assay is described as follows: Displacement of Ethidium bromide from AT3 (5'-ATATAT-3') hairpin DNA (unknown origin)/EtBr complex assessed as decrease in initial absorbance of DNA by crystal violet staining based analysis. The format is nucleic-acid assay.
Assay [24] in a line: Displacement of Ethidium bromide from NFAT1 (5-GAAAAA-3') hairpin DNA (unknown origin)/EtBr complex assessed as decrease in initial absorbance of DNA by crystal violet staining based analysis.
Assay [25] in a line: Displacement of Ethidium bromide from DDD (5-CGAATT-3') hairpin DNA (unknown origin)/EtBr complex assessed as decrease in initial absorbance of DNA by crystal violet staining based analysis.
Assay [26] in a line: Displacement of Ethidium bromide from STAT6 (5'-TCCTAG-3') hairpin DNA (unknown origin)/EtBr complex assessed as decrease in initial absorbance of DNA by crystal violet staining based analysis.
The nature of assay [27]: Displacement of Ethidium bromide from cMyc (5'-CACGTG-3') hairpin DNA (unknown origin)/EtBr complex assessed as decrease in initial absorbance of DNA by crystal violet staining based analysis.
Assay [28] in a line: Displacement of Ethidium bromide from G6 (5'-GGGGGG-3') hairpin DNA (unknown origin)/EtBr complex assessed as decrease in initial absorbance of DNA by crystal violet staining based analysis.
The subject of assay [29] is Calf thymus DNA. The experiment in a line: Binding affinity to calf thymus DNA in Tris-HCl buffer at pH 5.0 assessed as dye aggregation in the DNA groove at 310nm at 1 mM incubated for 5 mins by UV spectra analysis. The format is nucleic-acid assay. Particulars: Bos taurus. An outline of the steps:
(§5)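 CT DNA (80 μM/bp) in 10 mM Tris-HCl pH 5.0 received small aliquots of ligand from a 1 mM stock; incubated 5 min at 20 °C. CD (average of three scans) and UV spectra recorded 215–350 nm in 0.5 nm increments under identical conditions.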

Assay [30] relates to Calf thymus DNA. The assay is described as follows: Binding affinity to calf thymus DNA in Tris-HCl buffer at pH 5.0 assessed as dye aggregation in the DNA groove at 337nm at 1 mM incubated for 5 mins by UV spectra analysis. In kind it is nucleic-acid assay. Particulars: Bos taurus. An outline of the steps: as §5

Each structure is given as a SMILES string. Activity calls are given as the source filed them. The rule behind the calls is not given here.

Take `Cc1cc(N(C)C)cc(C)c1C(=C1C=CC(=[N+](C)C)C=C1)c1ccc(N(C)C)cc1`: the Activity entry with Calf thymus DNA [1] was “Dose-Dependent Effect”. Besides, the K in the assay on AT rich DNA [2] was 0.21 10^5/M; in [3], 1.06 10^5/M; in assay [4], 1.26e+06 M⁻¹; in assay [6], 14.6 10^5/M; in assay [14], 0.19 10^5/M; in assay [21] it was 14.6 10^5/M. Moreover, the ΔTm with Calf thymus DNA [5] is 2.8 °C. The result (with Calf thymus DNA [7]; in the assay with Calf thymus DNA [8]; with Calf thymus DNA [9]; with Calf thymus DNA [10]; in assay [15]; with Calf thymus DNA [16]) was Active. The C50 in the assay with DNA [11] came out at 1.86 µM; in the assay with DNA [12], 1.57 µM; in assay [13] it was 2.05 µM. The deltaH in the assay on Calf thymus DNA [17] stood at 29.7 kcal/mol. Also, in the assay with Calf thymus DNA [18], the deltaS is 0.122 kcal/mol. The values for the Ratio in the assay on Calf thymus DNA [19] and in the assay with Calf thymus DNA [20] were greater than 8 and 1.3, respectively.
As for `CN(C)c1ccc(C(=C2C=CC(=[N+](C)C)C=C2)c2ccc(OCc3ccccc3COc3ccc(C(=C4C=CC(=[N+](C)C)C=C4)c4ccc(N(C)C)cc4)cc3)cc2)cc1`, the Activity result with Calf thymus DNA [22] was “Dose-Dependent Effect”. Also, the K with AT rich DNA [2] was 1.3 10^5/M; in assay [3], 1.32 10^5/M; in [4], 5.06e+06 M⁻¹; in assay [6], 20.5 10^5/M; in [14], 29.1 10^5/M; in [21], 20.5 10^5/M. For the same molecule, the ΔTm in the assay on Calf thymus DNA [5] turned out to be 0.9 °C. The outcome in the assay with Calf thymus DNA [7], in the assay on Calf thymus DNA [8], in the assay on Calf thymus DNA [29], with Calf thymus DNA [30] and in the assay with Calf thymus DNA [16] was Active. The C50 with AT rich DNA [23] was found to be 2.08 µM; in assay [24] it was 2.64 µM; in [25], 1.57 µM; in assay [26], 1.09 µM; in [27], 1.56 µM; in assay [28], 1 µM. Besides, the deltaH in the assay with Calf thymus DNA [17] was -44.7 kcal/mol. Besides, the deltaS in the assay with Calf thymus DNA [18] was -0.12 kcal/mol.
